Laboratory results: ChEMBL document CHEMBL4330086, “Synthesis, in silico experiments and biological evaluation of 1,3,4-trisubstituted pyrazole derivatives as antimalarial agents” (Eur J Med Chem, 2019)
pIC50: −log10 of the molar value. Activity calls are given as the source filed them. The rule behind the calls is not given here.

Tests used:
Plasmodium berghei [1] = assay: Anti-plasmodial activity against Plasmodium berghei ANKA infected in mouse assessed as increase in mean survival time at 0.048 mmol/kg/day, po administered as single dose at 24 hrs time interval from day 1 to day 3 and measured 96 hrs post infection; assay type: functional, organism-based
Procedure, shortened: (§1)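 Swiss albino mice, five per group, were infected i.v. on day 0 with 0.2 ml of 2 x 10^7 P. berghei ANKA parasitized erythrocytes. Oral dosing at 0.048 mmol/kg/day began 2 h later and repeated daily on days 1-3. The vehicle was 7% Tween and 3% ethanol in water. Giemsa smears were read on day 4 (5 fields of ~100 RBC). Suppression was taken against vehicle controls, and survival was tracked per mouse.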

Plasmodium falciparum [2] = assay: Anti-plasmodial activity against chloroquine resistant Plasmodium falciparum RKL9 infected in human erythrocytes after 24 hrs by Giemsa staining-based method; assay type: functional, organism-based; conditions: RKL9, 24 h
Procedure, shortened: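 Chloroquine-resistant RKL9 kept in continuous culture (Trager-Jensen). Parasitaemia adjusted to 1-1.5% with fresh human B(+) RBC in RPMI 1640 with 10% AB(+) serum. Two-fold serial dilutions from ethanol stock, duplicate wells, 37°C for 24 h. Giemsa smears scored as schizonts per 100 asexual parasites. Schizont maturation inhibition = 1 − Nt/Nc x 100; IC50 derived.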

Erythrocyte [3] = assay: Antiinflammatory activity in RBC (unknown origin); assay type: functional
Plasmodium berghei [4] = assay: Anti-plasmodial activity against Plasmodium berghei ANKA infected in mouse assessed as suppression in blood parasitemia level at 0.048 mmol/kg/day, po administered as single dose at 24 hrs time interval from day 1 to day 3 and measured 96 hrs post infection by Giemsa staining based microscopic method relative to control; assay type: functional; procedure, shortened: as §1
[5] = Selectivity ratio of IC50 for human PBMC to IC50 for chloroquine resistant Plasmodium falciparum RKL9; assay type: toxicity; conditions: read-out: Ratio IC50
PBMC [6] = assay: Cytotoxicity against human PBMC assessed as reduction in cell viability after 30 mins by Neutral red dye-based phase-contrast inverted microscopic analysis; conditions: 0.5 h
Procedure, shortened: (§2)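 PBMC were isolated from a healthy donor by Ficoll-Hypaque density-gradient centrifugation and exposed to a range of test concentrations. Viability was scored by neutral red uptake, with retained dye taken as proportional to viable cells with intact membranes.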

[7] = Acute toxicity in mouse assessed as mouse death at 150 mg/kg, po after 3 days; assay type: organism-based; conditions: in vivo, 72 h
Procedure, shortened: (§3)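 Male mice, 25-30 g, six per group, fasted overnight and weighed before dosing. Compounds given as suspensions in aqueous 1% gum acacia. Five dose groups per compound. Toxicity signs, body-weight change and deaths recorded over 3 days after administration.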

Erythrocyte [8] = assay: Antiinflammatory activity in RBC (unknown origin) relative to control
PBMC [9] = assay: Cytotoxicity against human PBMC assessed as reduction in cell viability at 6.25 ug/ml after 30 mins by Neutral red dye-based phase-contrast inverted microscopic analysis relative to control; conditions: 0.5 h; procedure, shortened: as §2
Erythrocyte [10] = assay: Antihemolytic activity in RBC (unknown origin); assay type: functional
Erythrocyte [11] = assay: Antihemolytic activity in RBC (unknown origin) at 40 ug/ml relative to control
PBMC [12] = assay: Cytotoxicity against human PBMC assessed as reduction in cell viability at 25 ug/ml after 30 mins by Neutral red dye-based phase-contrast inverted microscopic analysis relative to control; conditions: 0.5 h; procedure, shortened: as §2
Erythrocyte [13] = assay: Antihemolytic activity in RBC (unknown origin) at 20 ug/ml relative to control
Erythrocyte [14] = assay: Antiinflammatory activity in RBC (unknown origin) at 40 ug/ml relative to control
[15] = Acute toxicity in mouse up to 150 mg/kg, po after 3 days; assay type: organism-based; conditions: in vivo, 72 h; procedure, shortened: as §3
[16] = Acute toxicity in mouse assessed as effect on body weight at 150 mg/kg, po after 3 days; assay type: organism-based; conditions: in vivo, 72 h; procedure, shortened: as §3
Erythrocyte [17] = assay: Antihemolytic activity in RBC (unknown origin) relative to control
Erythrocyte [18] = assay: Antiinflammatory activity in RBC (unknown origin) at 20 ug/ml relative to control
[19] = Selectivity ratio of IC50 for antihemolytic activity in RBC (unknown origin) to IC50 for chloroquine resistant Plasmodium falciparum RKL9; assay type: functional
PBMC [20] = assay: Cytotoxicity against human PBMC assessed as reduction in cell viability at 100 ug/ml after 30 mins by Neutral red dye-based phase-contrast inverted microscopic analysis relative to control; conditions: 0.5 h; procedure, shortened: as §2
Plasmodium falciparum [21] = assay: Potency index, ratio of chloroquine phosphate IC50 to compound IC50 for anti-plasmodial activity against chloroquine resistant Plasmodium falciparum RKL9 infected in human erythrocytes; assay type: functional
Plasmodium berghei [22] = assay: Anti-plasmodial activity against Plasmodium berghei ANKA infected in mouse assessed as mean survival time at 0.048 mmol/kg/day, po administered as single dose at 24 hrs time interval from day 1 to day 3 and measured 96 hrs post infection (reference value: 4.33 +/- 0.7 day); assay type: functional
[23] = Selectivity ratio of IC50 for antiinflammatory activity in RBC (unknown origin) to IC50 for chloroquine resistant Plasmodium falciparum RKL9; assay type: functional

COc1ccc(-c2nn(-c3ccccc3)cc2C(=O)N/N=C/c2cc(OC)c(OC)c(OC)c2)cc1
Activity (Plasmodium berghei [1]): Active | pIC50 (Plasmodium falciparum [2]): 7.40 | Activity (Erythrocyte [3]): 29.69% | Activity (Plasmodium berghei [4]): 93.1% | selectivity ratio [5]: 783 | pIC50 (PBMC [6]): 4.51 | Activity [7]: Non-Toxic | pIC50 (Erythrocyte [8]): 4.28 | Activity (PBMC [9]): 43% | Activity (Erythrocyte [10]): 41% | Activity (Erythrocyte [11]): 97.8% | Activity (PBMC [12]): 60% | Activity (Erythrocyte [13]): 85% | Activity (Erythrocyte [14]): 5.34% | Activity [15]: Non-Toxic | Activity [16]: Non-Toxic | pIC50 (Erythrocyte [17]): 3.92 | Activity (Erythrocyte [18]): 17.52% | Ratio IC50 [19]: 1700 | Activity (PBMC [20]): 77.93%

COc1ccc(-c2nn(-c3ccccc3)cc2C(=O)N/N=C/c2cccc(O)c2)cc1
Activity (Plasmodium berghei [1]): Active | pIC50 (Plasmodium falciparum [2]): 7.85 | Activity (Erythrocyte [3]): 49.03% | Activity (Plasmodium berghei [4]): 97.7% | selectivity ratio [5]: 70000 | pIC50 (PBMC [6]): 3.00 | Activity [7]: Non-Toxic | pIC50 (Erythrocyte [8]): 4.80 | Activity (PBMC [9]): -19.18% | Activity (Erythrocyte [10]): 32% | Activity (Erythrocyte [11]): 44% | Activity (PBMC [12]): 54.42% | Activity (Erythrocyte [13]): 40% | Activity (Erythrocyte [14]): 59.58% | Ratio IC50 (Plasmodium falciparum [21]): 13 | Activity [15]: Non-Toxic | Activity [16]: Non-Toxic | pIC50 (Erythrocyte [17]): 3.88 | Activity (Erythrocyte [18]): 54.31% | Activity (PBMC [20]): 12.78%

COc1ccc(-c2nn(-c3ccccc3)cc2C(=O)N/N=C/c2ccccc2)cc1
Activity (Plasmodium berghei [4]): 85.05% | MST (Plasmodium berghei [22]): 9.33 days

C=CCn1c(-c2ccc(Br)cc2)cs/c1=N/NC(=O)c1cn(-c2ccccc2)nc1-c1ccc(OC)cc1
Activity (Plasmodium berghei [1]): Active | pIC50 (Plasmodium falciparum [2]): 7.50 | Activity (Erythrocyte [3]): 35.23% | Activity (Plasmodium berghei [4]): 90.8% | pIC50 (PBMC [6]): 3.65 | Activity [7]: Non-Toxic | pIC50 (Erythrocyte [8]): 4.86 | Activity (PBMC [9]): 8.46% | Activity (Erythrocyte [10]): 16% | Activity (Erythrocyte [11]): 68% | Activity (PBMC [12]): 16.05% | Activity (Erythrocyte [13]): 59% | Activity (Erythrocyte [14]): 80.34% | Activity [15]: Non-Toxic | Activity [16]: Non-Toxic | pIC50 (Erythrocyte [17]): 4.10 | Activity (Erythrocyte [18]): 57.79% | Activity (PBMC [20]): 39.93%

COc1ccc(-c2nn(-c3ccccc3)cc2C(=O)N/N=C/c2cccs2)cc1
Activity (Plasmodium berghei [4]): 86.2% | MST (Plasmodium berghei [22]): 11.5 days

C=CCn1c(-c2ccccc2)cs/c1=N/NC(=O)c1cn(-c2ccccc2)nc1-c1ccc(OC)cc1
Activity (Plasmodium berghei [4]): 71.26% | MST (Plasmodium berghei [22]): 7.33 days

COc1ccc(-c2nn(-c3ccccc3)cc2C(=O)N/N=c2/scc(-c3ccccc3)n2-c2ccccc2)cc1
Activity (Plasmodium berghei [1]): Active | pIC50 (Plasmodium falciparum [2]): 7.31 | Activity (Erythrocyte [3]): 56.11% | Activity (Plasmodium berghei [4]): 97.7% | pIC50 (PBMC [6]): 3.72 | Activity [7]: Non-Toxic | pIC50 (Erythrocyte [8]): 5.46 | Activity (PBMC [9]): -6.2% | Activity (Erythrocyte [10]): 41% | Activity (Erythrocyte [11]): 99.8% | Activity (PBMC [12]): -1.63% | Activity (Erythrocyte [13]): 79% | Activity (Erythrocyte [14]): 106.28% | Activity [15]: Non-Toxic | Activity [16]: Non-Toxic | pIC50 (Erythrocyte [17]): 3.86 | Ratio IC50 [23]: 71 | Activity (Erythrocyte [18]): 81.19% | Activity (PBMC [20]): 48.27%

COc1ccc(-c2nn(-c3ccccc3)cc2-c2n[nH]c(=S)n2-c2ccccc2)cc1
Activity (Plasmodium berghei [4]): 73.56% | MST (Plasmodium berghei [22]): 7.66 days

COc1ccc(-c2nn(-c3ccccc3)cc2C(=O)NNC=O)cc1
Activity (Plasmodium berghei [4]): 70.11% | MST (Plasmodium berghei [22]): 6.66 days

C=CCN1C(=O)CS/C1=N/NC(=O)c1cn(-c2ccccc2)nc1-c1ccc(OC)cc1
Activity (Plasmodium berghei [4]): 79.31% | MST (Plasmodium berghei [22]): 11.33 days

COc1ccc(-c2nn(-c3ccccc3)cc2C(=O)N/N=C/c2ccc(F)cc2)cc1
Activity (Plasmodium berghei [4]): 67.81% | MST (Plasmodium berghei [22]): 10.5 days

C=CCn1c(-c2cn(-c3ccccc3)nc2-c2ccc(OC)cc2)n[nH]c1=S
Activity (Plasmodium berghei [4]): 63.21% | MST (Plasmodium berghei [22]): 5.5 days

C=CCNC(=S)NNC(=O)c1cn(-c2ccccc2)nc1-c1ccc(OC)cc1
Activity (Plasmodium berghei [4]): 70.11% | MST (Plasmodium berghei [22]): 6.66 days

CCN(CC)CCCC(C)Nc1ccnc2cc(Cl)ccc12.O=P(O)(O)O.O=P(O)(O)O (stereo not given) [CHLOROQUINE PHOSPHATE]
Activity (Plasmodium berghei [4]): 100% | MST (Plasmodium berghei [22]): 12.22 days

COc1ccc(-c2nn(-c3ccccc3)cc2C(=O)N/N=C/c2ccncc2)cc1
Activity (Plasmodium berghei [4]): 79.31% | MST (Plasmodium berghei [22]): 8.83 days

COc1ccc(-c2nn(-c3ccccc3)cc2C(=O)NNC(=S)Nc2ccccc2)cc1
Activity (Plasmodium berghei [4]): 73.56% | MST (Plasmodium berghei [22]): 6.66 days

COc1ccc(-c2nn(-c3ccccc3)cc2C(=O)NNC(C)=O)cc1
Activity (Plasmodium berghei [4]): 63.21% | MST (Plasmodium berghei [22]): 6.66 days

CCc1nc(N)nc(N)c1-c1ccc(Cl)cc1 [PYRIMETHAMINE]
Activity (Plasmodium berghei [1]): Active | pIC50 (Plasmodium falciparum [2]): 7.90 | Activity (Plasmodium berghei [4]): 100%

COc1ccc(-c2nn(-c3ccccc3)cc2C(=O)N/N=C2/SCC(=O)N2c2ccccc2)cc1
Activity (Plasmodium berghei [4]): 82.75% | MST (Plasmodium berghei [22]): 12.83 days

COc1ccc(-c2nn(-c3ccccc3)cc2C(=O)N/N=c2/scc(-c3ccc(Br)cc3)n2-c2ccccc2)cc1
Activity (Plasmodium berghei [4]): 81.6% | MST (Plasmodium berghei [22]): 11.66 days
